Experimental data taken from ChEMBL document CHEMBL1135999, “Discovery of N-isoxazolyl biphenylsulfonamides as potent dual angiotensin II and endothelin A receptor antagonists” (J Med Chem, 2002).
pIC50, pKi: −log10 of the molar value. Values belong to the compound of their own block, whether it stands above or below them. Active and inactive are the calls of the source. The calls are words filed in the database; no cut-off is given here.

Assays:
Rattus norvegicus [1] = assay: Compound was tested for its activity in bET-1 pressor test following intravenous administration; NE = No effect; format: functional, organism-based
Rattus norvegicus [2] = assay: Compound was tested for its activity in Ang II pressor test following oral administration; format: functional
In short: (§1)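 Conscious normotensive rats carrying carotid artery and jugular vein catheters. […] Compound was given by oral gavage, and rats were rechallenged with Ang II at intervals up to 240 min. Percent inhibition taken from the maximum blood pressure rise before versus after drug; n = 4 per dose.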

[3] = molecular target: T1, Type-1 angiotensin II receptor B (Rattus norvegicus, UniProt P29089); assay: Compound was evaluated for its binding affinity towards rat Angiotensin II receptor, type 1
T1 sequence (P29089 whole entry): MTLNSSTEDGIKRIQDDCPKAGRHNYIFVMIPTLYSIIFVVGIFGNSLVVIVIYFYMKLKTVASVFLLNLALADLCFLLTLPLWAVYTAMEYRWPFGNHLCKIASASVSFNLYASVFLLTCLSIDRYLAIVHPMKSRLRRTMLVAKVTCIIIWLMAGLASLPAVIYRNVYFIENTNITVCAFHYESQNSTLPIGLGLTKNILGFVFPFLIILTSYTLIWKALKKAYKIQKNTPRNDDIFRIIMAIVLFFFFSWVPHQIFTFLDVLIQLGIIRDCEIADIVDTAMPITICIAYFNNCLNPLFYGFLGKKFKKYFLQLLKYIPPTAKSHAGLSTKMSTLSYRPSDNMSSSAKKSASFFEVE
In short: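 Rat aortic smooth muscle cells grown 48 h to 90% confluency in HEPES-buffered DMEM with 10% FCS. Assayed in DMEM with 0.1% BSA and 0.01% sodium azide, using 0.2 nM [125I]-Sar-Ile-angiotensin II and increasing compound. Nonspecific binding defined with 10 µM Ang II. Incubated 2 h at room temperature with shaking, washed with cold PBS, lysed in 1% Triton X-100, gamma-counted. IC50 obtained by curve fitting.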

Rattus norvegicus [4] = assay: Compound was tested for its activity in bET-1 pressor test following oral administration; NE = No effect; format: functional, organism-based
In short: (§2)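 Conscious normotensive rats challenged iv with big ET-1 (1.0 nmol/kg). A control response was obtained after vehicle. Compound was then given orally, and bET-1 was re-injected iv at 15, 105 and 195 min after dosing. Mean blood pressure followed up to 3 h, with area over curve used as read-out; n = 4 per dose.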

Rattus norvegicus [5] = assay: (§3) Compound was tested for its activity in Ang II pressor test following intravenous administration; format: functional
Rattus norvegicus [6] = assay: Compound was tested for its activity in bET-1 pressor test following oral administration; format: functional; in short: as §2
[7] = Pharmacokinetic parameter MRT value was determined in rat at a dose of 10(umol/kg) following intravenous administration (mean+/-SD); format: ADME, organism-based; details: in vivo
In short: (§4)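 Male rats dosed at 10 µmol/kg, iv or po (n = 6 per route). Plasma exposure followed to give AUC0-∞, clearance, Vss, t1/2 and MRT (iv), and Cmax, Tmax, t1/2, MRT, AUC and oral bioavailability (po). Values reported as mean ± SD.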

Rattus norvegicus [8] = assay: as §3; format: ADME, organism-based
[9] = Pharmacokinetic parameter Area under curve reported following intravenous administration at a dose of 10 (umol/kg) (mean+/-SD); format: ADME; in short: as §4
[10] = half life was determined in rat at a dose of 10 (umol/kg) following intravenous administration (mean+/-SD); format: ADME, organism-based; details: in vivo; in short: as §4
[11] = Pharmacokinetic parameter Volume of distribution was determined in rat following i.v. administration of a dose of 10 (umol/kg) (mean+/-SD); format: ADME, organism-based; details: in vivo, iv, read-out: Vss; in short: as §4
[12] = Pharmacokinetic parameter Area under curve reported following peroral administration at a dose of 10 (umol/kg) (mean+/-SD); format: ADME; details: po; in short: as §4
[13] = A dose of 10 (umol/kg) was administered pre orally to rat and plasma concentration was reported (mean+/-SD); format: ADME, organism-based; design: dose 10 umol/kg, route oral; details: po; in short: as §4
[14] = A dose of 10(umol/kg) was administered orally to rat and Tmax value was determined (mean+/-SD); format: ADME, organism-based; details: in vivo, po; in short: as §4
[15] = half life was determined in rat at a dose of 10 (umol/kg) following peroral administration (mean+/-SD); format: ADME, organism-based; details: in vivo, po; in short: as §4
[16] = A dose of 10(umol/kg) was administered orally to rat and % bioavailability was determined; format: ADME, organism-based; details: in vivo, po, read-out: Bioavailabiility; in short: as §4
Rattus norvegicus [17] = assay: Compound was tested for its activity in bET-1 pressor test following intravenous administration; format: functional
[18] = Pharmacokinetic parameter MRT value determined in rat at a dose of 10(umol/kg) following peroral administration (mean+/-SD); format: ADME, organism-based; details: in vivo, po; in short: as §4
[19] = Pharmacokinetic parameter Plasma clearance determined after intravenous administration at a dose of 10 (umol/kg) (mean+/-SD); format: ADME, organism-based; in short: as §4
Rattus norvegicus [20] = assay: Compound was tested for its activity in Ang II pressor test following intravenous administration; NE = No effect; format: functional, organism-based
Rattus norvegicus [21] = assay: Compound was tested for its activity in Ang II pressor test following oral administration; NE = No effect; format: functional, organism-based; in short: as §1
Endothelin-1 receptor = molecular target: T2, Endothelin-1 receptor (Homo sapiens, UniProt P25101); assay: Compound was evaluated for its binding affinity towards human Endothelin A receptor
T2 sequence (P25101 whole entry): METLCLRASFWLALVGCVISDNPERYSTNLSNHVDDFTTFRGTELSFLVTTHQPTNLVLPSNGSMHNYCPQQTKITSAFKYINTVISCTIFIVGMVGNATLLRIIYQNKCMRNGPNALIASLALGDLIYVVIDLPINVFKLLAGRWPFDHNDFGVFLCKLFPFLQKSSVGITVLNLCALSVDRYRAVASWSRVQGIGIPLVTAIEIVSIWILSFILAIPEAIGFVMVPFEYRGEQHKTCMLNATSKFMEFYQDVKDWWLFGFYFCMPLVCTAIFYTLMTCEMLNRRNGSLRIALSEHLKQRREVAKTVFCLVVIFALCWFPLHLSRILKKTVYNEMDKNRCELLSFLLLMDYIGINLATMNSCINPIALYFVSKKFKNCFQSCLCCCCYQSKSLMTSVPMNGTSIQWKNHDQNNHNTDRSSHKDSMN
In short: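 CHO-K1 cells expressing human ETA receptor, seeded 1.8×10^4 cells/well 24 h before assay. Binding run in 50 mM Tris pH 7.4 with 1% BSA and 2 µM phosphoramidon, using 0.25 nM [125I]-ET-1 and competing drug. Nonspecific binding defined with 500 nM ET-1. Incubated 4 h at 4 °C with shaking, washed, cells dissolved in 0.5 N NaOH, gamma-counted.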

[22] = molecular target: T3, Type-1 angiotensin II receptor (Homo sapiens, UniProt P30556); assay: Compound was evaluated for inhibitory activity against human Angiotensin II receptor, type 1
T3 sequence (P30556 whole entry): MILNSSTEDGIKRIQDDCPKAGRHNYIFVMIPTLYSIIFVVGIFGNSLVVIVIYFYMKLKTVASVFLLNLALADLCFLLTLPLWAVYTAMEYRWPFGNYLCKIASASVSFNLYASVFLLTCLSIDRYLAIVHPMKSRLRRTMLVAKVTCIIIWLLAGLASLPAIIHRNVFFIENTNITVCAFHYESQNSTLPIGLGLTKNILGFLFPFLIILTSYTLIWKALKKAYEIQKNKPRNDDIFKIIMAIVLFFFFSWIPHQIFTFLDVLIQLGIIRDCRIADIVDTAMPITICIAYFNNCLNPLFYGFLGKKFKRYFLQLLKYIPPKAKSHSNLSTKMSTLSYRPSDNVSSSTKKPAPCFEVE
In short: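 Human recombinant AT1 receptor membranes in 50 mM Tris-HCl pH 7.4 with 10 mM MgCl2, 1 mM EDTA and 0.1% BSA. Incubated with 0.2 nM [125I]-Sar-Ile-angiotensin II and increasing compound concentrations, 60 min at 37 °C. Nonspecific binding defined with 10 µM angiotensin II. Bound and free label separated, then gamma-counted.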

SMILES: CCCCC1=NC2(CCCC2)C(=O)N1Cc1ccc(-c2ccccc2-c2nnn[nH]2)cc1 [IRBESARTAN]
NE (Rattus norvegicus [1]): inactive
ED50 (Rattus norvegicus [2]): 16 µmol/kg
pKi [3]: 9.10
Activity (Rattus norvegicus [4]): inactive
ED50 (Rattus norvegicus [5]): 0.3 µmol/kg

SMILES: CCCCC1=NC2(CCCC2)C(=O)N1Cc1ccc(-c2ccccc2S(=O)(=O)Nc2onc(C)c2C)c(CN2CCC(C)(C)C2=O)c1 [BMS-248360]
ED50 (Rattus norvegicus [6]): 26 µmol/kg
MRT [7]: 6.4 h
ED50 (Rattus norvegicus [8]): 1.4 µmol/kg
ED50 (Rattus norvegicus [2]): 39 µmol/kg
AUC [9]: 50 µM·h
half-life [10]: 5.5 h
Vd [11]: 1.4 L/kg
AUC [12]: 19 µM·h
Cmax [13]: 3.1 µM
Tmax [14]: 0.7 h
half-life [15]: 3 h
bioavailability [16]: 38%
ED50 (Rattus norvegicus [17]): 2.1 µmol/kg
MRT [18]: 5 h
clearance [19]: 3.8 mL/min/kg

SMILES: CCCc1cc(Cn2c(CC)nc3c(C)cc(C)nc32)ccc1OC(C(=O)NS(=O)(=O)c1ccc(C(C)C)cc1)c1ccc2c(c1)OCO2 (stereo not drawn)
pIC50 [22]: 7.89

Continued, in another order:

pKi [3]: < 5.00
SMILES: Cc1noc(NS(=O)(=O)c2ccccc2-c2ccc(-c3ncco3)cc2)c1C
ED50 (Rattus norvegicus [6]): 10 µmol/kg
NE (Rattus norvegicus [20]): inactive
ED50 (Rattus norvegicus [17]): 0.9 µmol/kg
NE (Rattus norvegicus [21]): inactive

pKi [3]: 8.33
pKi (Endothelin-1 receptor): 7.41
SMILES: CCCCC1=NC2(CCCC2)C(=O)N1Cc1ccc(-c2ccccc2S(=O)(=O)Nc2onc(C)c2C)cc1
